Results taken from ChEMBL document CHEMBL1124827, “The preparation of 2'-deoxy-2'-fluoro-1',2'-seconucleosides as potential antiviral agents” (J Med Chem, 1990).
Activity calls are given as the source filed them.

Legend:
[1] = test system: Vesicular stomatitis virus; assay: Antiviral activity was determined against Vesicular Stomatitus virus; format: functional, organism-based
unidentified adenovirus [2] = assay: (§1) In vitro antiviral activity was determined against Adenovirus type 2 in monolayer culture of H.Ep.2 cells; format: functional, organism-based
LLC-MK2 = assay: In vitro antiviral activity was determined against Punta toro virus in monolayer culture of LLC-MK2 cells; format: functional, cell-based; details: Cercopithecidae
In short: (§2)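 Virus was adsorbed for 1 h onto monolayers: H.Ep.2 cells for Adenovirus type 2, LLC-MK2 cells for Punta Toro, and Vero cells for Sicilian sandfly fever. Medium with a range of drug concentrations was then added. On the day of maximum cytopathic effect in virus-control wells, the medium was removed and the monolayers were stained with crystal violet. Cytopathic effect was scored microscopically.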

Vero [3] = assay: In vitro antiviral activity was determined against Sicilian Sandfly Fever virus in monolayer culture of Vero cells; format: functional, cell-based; details: Chlorocebus sabaeus; in short: as §2
Vero [4] = assay: In vitro antiviral activity was determined against Yellow Fever virus in monolayer culture of Vero cells; format: functional, cell-based; details: Chlorocebus sabaeus
Vero [5] = assay: Antiviral activity was determined as inhibition of plaque formation against Rift Valley fever in monolayer culture of Vero cells; format: functional, cell-based; details: Chlorocebus sabaeus
Vero [6] = assay: In vitro antiviral activity was determined against Japanese encephalitis virus in monolayer culture of Vero cells; format: functional, cell-based; details: Chlorocebus sabaeus
Vaccinia virus = assay: Antiviral activity was determined against Vaccinia virus; format: functional, organism-based; details: Orthopoxvirus vaccinia
[7] = test system: Human immunodeficiency virus 1; assay: Antiviral activity was determined against Human immunodeficiency virus; format: functional, organism-based
Pichinde virus = assay: Antiviral activity was determined against Pichinde virus; format: functional, organism-based
unidentified adenovirus [8] = assay: as §1; format: functional, organism-based; in short: as §2; remark: listed apart in the source

Measured: Activity

O=c1[nH]c(=O)n(COC(CO)C(O)CF)cc1I (stereo not given)
not listed: [7] | Pichinde virus | unidentified adenovirus [8]
inactive: all other assays above

O=c1ccn(COC2COP(=O)(Oc3ccc([N+](=O)[O-])cc3)OC2CF)c(=O)[nH]1 (stereo not given)
inactive: [1] | unidentified adenovirus [2] | Vaccinia virus

Cc1cn(COC2COP(=O)(Oc3ccc([N+](=O)[O-])cc3)OC2CF)c(=O)[nH]c1=O (stereo not given)
inactive: [1] | unidentified adenovirus [2] | Vaccinia virus

Cc1cn(COC(CO)C(O)CF)c(=O)[nH]c1=O (stereo not given)
not listed: unidentified adenovirus [8]
inactive: all other assays above

NC(=O)c1ncn(COC(CO)C(O)CF)n1 (stereo not given)
not listed: [7] | Pichinde virus | unidentified adenovirus [8]
inactive: all other assays above

Nc1nc(O)c2ncn(COC(CO)C(O)CF)c2n1 (stereo not given)
not listed: unidentified adenovirus [2] | Pichinde virus
inactive: all other assays above

O=c1ccn(COC(CO)C(O)CF)c(=O)[nH]1 (stereo not given)
not listed: Pichinde virus | unidentified adenovirus [8]
inactive: all other assays above
